From ChEMBL document CHEMBL6092224, “The Discovery and Preclinical Profile of ALG-000184, a Prodrug of the Potent Hepatitis B Virus Capsid Assembly Modulator ALG-001075” (J Med Chem, 2024)
Calls of active or inactive are those of the source. The rule behind the calls is not given here.

Tests used:
[1] = tested on: Hepatitis B virus; test: Antiviral activity against HBV infected in human HepG2.117 cells by qPCR analysis; assay type: functional, organism-based
How it was run: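 HepG2.117 cells (integrated genotype D HBV genome, Tet-off promoter; kept in 1 μg/mL doxycycline) were seeded at 20,000 cells/well and given serial compound dilutions (2% DMSO) for 3 days at 37 °C. Lysates were taken in 0.33% NP40. Intracellular HBV DNA was quantified by qPCR and EC50/EC90 derived. For serum shift, 40% human serum was present during incubation. Mean ± SEM, n=3 (serum) or 13.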

[2] = Clearance in mouse; assay type: ADME, organism-based; conditions: in vivo
[3] = tested on: Mus musculus; test: Effect on HBeAg level in C57BL/6 mouse infected with AAV-Hepatitis B virus at 50 mg/kg, po bid for 56 days followed by induction of compound washout period for 14 days; assay type: functional, organism-based; conditions: time 70.0 day
[4] = tested on: Mus musculus; test: Effect on HBsAg level in C57BL/6 mouse infected with AAV-Hepatitis B virus at 50 mg/kg, po bid for 56 days followed by induction of compound washout period for 14 days; assay type: functional, organism-based; conditions: time 70.0 day
[5] = tested on: Hepatitis B virus; test: Antiviral activity against AAV-Hepatitis B virus infected in C57BL/6 mouse assessed as reduction in baseline HBV DNA production at 50 mg/kg, po bid for 56 days followed by induction of compound washout period measured after 7 days; assay type: functional, organism-based; conditions: time 63.0 day
[6] = Toxicity in C57BL/6 mouse infected with AAV-Hepatitis B virus assessed as change in body weight at 50 mg/kg, po bid for 56 days followed by induction of compound washout period for 14 days; assay type: organism-based; conditions: in vivo, 1680 h, time 70 day
[7] = Toxicity in C57BL/6 mouse infected with AAV-Hepatitis B virus assessed as change in ALT level at 50 mg/kg, po bid for 56 days followed by induction of compound washout period for 14 days; assay type: organism-based; conditions: in vivo, 1680 h, time 70 day
[8] = tested on: Hepatitis B virus; test: Antiviral activity against AAV-Hepatitis B virus infected in C57BL/6 mouse assessed as reduction in baseline HBV DNA production at 50 mg/kg, po qd measured after 7 days; assay type: functional; conditions: time 7 day
[9] = Metabolic stability in human liver microsomes assessed as half life at 1 uM incubated upto 60 mins in presence of NADPH; assay type: ADME, Microsome
How it was run: (§1)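 Compound at 1 μM incubated at 37 °C with liver microsomes of each species for 0, 15, 30 and 60 min, with and without NADPH; half-life determined.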

[10] = target: hERG (KCNH2) (Homo sapiens, UniProt Q12809); test: Inhibition of hERG expressed in mammalian cells at 10 uM by automated patch-clamp technique relative to control; assay type: toxicity, cell-based; conditions: mammalian cells expressing hERG
How it was run: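 Currents of hERG, Nav1.5 or Cav1.2 channels expressed in mammalian cells recorded by automated patch clamp (QPatch 48) at room temperature.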

[11] = Metabolic stability in mouse liver microsomes assessed as half life at 1 uM incubated upto 60 mins in presence of NADPH; assay type: ADME, Microsome; how it was run: as §1

Sequence of hERG (KCNH2) (Q12809 whole entry): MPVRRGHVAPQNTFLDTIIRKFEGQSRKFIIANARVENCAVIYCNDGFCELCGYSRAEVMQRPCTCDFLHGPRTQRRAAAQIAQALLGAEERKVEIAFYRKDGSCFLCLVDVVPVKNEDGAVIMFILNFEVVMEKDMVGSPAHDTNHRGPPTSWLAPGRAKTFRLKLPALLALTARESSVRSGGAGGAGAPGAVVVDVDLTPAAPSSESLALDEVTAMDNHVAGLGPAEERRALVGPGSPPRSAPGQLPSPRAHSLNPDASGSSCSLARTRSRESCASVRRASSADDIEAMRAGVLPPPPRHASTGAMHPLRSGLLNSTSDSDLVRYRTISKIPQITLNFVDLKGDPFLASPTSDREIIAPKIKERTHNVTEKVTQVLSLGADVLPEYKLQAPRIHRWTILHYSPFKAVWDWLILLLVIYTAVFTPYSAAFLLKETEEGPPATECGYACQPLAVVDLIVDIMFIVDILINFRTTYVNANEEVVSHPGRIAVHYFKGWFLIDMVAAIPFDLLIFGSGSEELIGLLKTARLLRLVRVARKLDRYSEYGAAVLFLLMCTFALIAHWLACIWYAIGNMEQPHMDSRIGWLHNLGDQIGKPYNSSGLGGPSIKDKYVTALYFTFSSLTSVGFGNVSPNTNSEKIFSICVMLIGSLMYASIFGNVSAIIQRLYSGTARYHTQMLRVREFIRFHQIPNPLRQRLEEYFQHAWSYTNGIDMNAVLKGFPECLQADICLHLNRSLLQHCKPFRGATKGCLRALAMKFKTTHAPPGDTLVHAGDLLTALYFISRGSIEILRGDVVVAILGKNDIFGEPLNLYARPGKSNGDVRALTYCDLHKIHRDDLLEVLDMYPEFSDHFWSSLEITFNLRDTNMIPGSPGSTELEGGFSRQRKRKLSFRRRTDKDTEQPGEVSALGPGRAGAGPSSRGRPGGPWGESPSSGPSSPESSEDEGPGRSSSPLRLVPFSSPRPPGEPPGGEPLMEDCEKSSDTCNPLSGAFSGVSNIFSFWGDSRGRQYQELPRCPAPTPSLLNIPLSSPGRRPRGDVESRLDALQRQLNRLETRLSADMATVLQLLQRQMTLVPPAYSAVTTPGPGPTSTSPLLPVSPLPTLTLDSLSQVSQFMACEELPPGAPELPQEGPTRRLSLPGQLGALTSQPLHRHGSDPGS

Structure (SMILES) | EC50 [1] | further results
C#CC1(NC(=O)C(=O)c2c(C)c(C(=O)Nc3ccc(F)c(C#N)c3)n(C)c2C)CCOCC1 | 2.11 nM | 
C#CCNC(=O)C(=O)c1c(C)c(C(=O)Nc2ccc(F)c(C#N)c2)n(C)c1C | 2.88 nM | clearance [2]: 13.2 mL/min/kg
C#C[C@H](C)NC(=O)C(=O)c1c(C)c(C(=O)Nc2ccc(F)c(C#N)c2)n(C)c1C | 0.98 nM | 
C#CC1(NC(=O)C(=O)c2c(C)c(C(=O)Nc3ccc(F)c(C#N)c3)n(C)c2C)CCS(=O)(=O)CC1 | 3.51 nM | 
C#CC(C)(C)NC(=O)C(=O)c1c(C)c(C(=O)Nc2ccc(F)c(C#N)c2)n(C)c1C | 1.49 nM | 
C#CC1(NC(=O)C(=O)c2c(C)c(C(=O)Nc3ccc(F)c(C#N)c3)n(C)c2C)CC(F)(F)C1 | 0.32 nM | 
C#CC1(NC(=O)C(=O)c2c(C)c(C(=O)Nc3ccc(F)c(C#N)c3)n(C)c2C)CCC1 | 0.73 nM | 
C[C@@H](NS(=O)(=O)c1cn(C)c(C(=O)Nc2ccnc(Cl)c2)c1F)C(F)(F)F |  | Activity [3]: inactive; Activity [4]: inactive; Activity [5]: inactive; Activity [6]: Non-toxic; Activity [7]: Non-toxic; Activity [8]: -2.5 log10IU/ml
C#C[C@@H](C)NC(=O)C(=O)c1c(C)c(C(=O)Nc2ccc(F)c(C#N)c2)n(C)c1C | 1.32 nM | 
C#CC1(NC(=O)C(=O)c2c(C)c(C(=O)Nc3ccc(F)c(C#N)c3)n(C)c2C)CCCC1 | 1.99 nM | 
C#CCNC(=O)C(=O)c1c(C)c(C(=O)Nc2ccc(F)c(F)c2)n(C)c1C | 2.6 nM | half-life at 1 µM [9]: > 60 min; clearance [2]: 78.2 mL/min/kg; inhibition at 10 µM [10]: 31.2%; half-life at 1 µM [11]: 40.4 min
C#CCNC(=O)C(=O)c1c(C)c(C(=O)Nc2ccc(F)c(C(F)(F)F)c2)n(C)c1C | 2.65 nM | 
C#CCNC(=O)C(=O)c1c(C)c(C(=O)Nc2ccc(F)c(C)c2)n(C)c1C | 1.98 nM | clearance [2]: 54.3 mL/min/kg
C#CC1(NC(=O)C(=O)c2c(C)c(C(=O)Nc3ccc(F)c(C#N)c3)n(C)c2C)CC1 | 0.45 nM | 
